These results are taken from ChEMBL document CHEMBL1128416, “Synthesis and evaluation of 6,7-dihydroxy-2,3,4,8,9,13b-hexahydro-1H- benzo[6,7]cyclohepta[1,2,3-ef][3]benzazepine, 6,7-dihydroxy- 1,2,3,4,8,12b-hexahydroanthr[10,4a,4-cd]azepine, and 10-(aminomethyl)-9,10- dihydro-1,2-dihydroxyanthracene as conformationally restricted analogs of …” (J Med Chem, 1995).

Some results are limits rather than exact numbers.

What all share (settings): Striatum; Membrane
Assay [1] addresses D(1A) dopamine receptor (Rattus norvegicus) (UniProt P18901).
For assay [2], the target named is D(2) dopamine receptor (Rattus norvegicus) (UniProt P61169). As to the kind of experiment: Binding affinity towards Dopamine receptor D2 by displacing [3H]spiperone radio-ligand in rat striatal membranes by using radioligand competition assay. The class given is cell membranes. The essentials:
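Same rat striatal membrane preparation as the D1 assay: HEPES/MgCl2 buffer, pH 7.4, 37 °C incubation, filtration and scintillation counting. [3H]spiperone was the radioligand, competed with increasing test concentrations. IC50 derived from the displacement data.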
For orientation: Loss of bound radioactivity is the signal in a displacement assay; it reports binding, not function.

The target of assay [3] is D(1A) dopamine receptor (Rattus norvegicus) (UniProt P18901). As to the kind of experiment: Binding affinity to the dopamine receptor D1 by displacing [3H]-SCH- 23390 radio-ligand in rat striatal membranes by using radioligand competition assay. The class given is cell membranes. The essentials: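 Striata from male Sprague-Dawley rats (200–400 g), fresh or stored at -70 °C. Homogenized in ice-cold 50 mM HEPES with 4.0 mM MgCl2, pH 7.4, washed twice by centrifugation at 27000g, and resuspended at ~2.0 mg wet weight/mL. Membranes were incubated with 0.3 nM [3H]SCH 23390 and increasing test concentrations for 15 min at 37 °C. Nonspecific binding defined with 1 μM SCH 23390. Filtered, scintillation counted, IC50 derived.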
D(1A) dopamine receptor (Rattus norvegicus), sequence (P18901 whole entry): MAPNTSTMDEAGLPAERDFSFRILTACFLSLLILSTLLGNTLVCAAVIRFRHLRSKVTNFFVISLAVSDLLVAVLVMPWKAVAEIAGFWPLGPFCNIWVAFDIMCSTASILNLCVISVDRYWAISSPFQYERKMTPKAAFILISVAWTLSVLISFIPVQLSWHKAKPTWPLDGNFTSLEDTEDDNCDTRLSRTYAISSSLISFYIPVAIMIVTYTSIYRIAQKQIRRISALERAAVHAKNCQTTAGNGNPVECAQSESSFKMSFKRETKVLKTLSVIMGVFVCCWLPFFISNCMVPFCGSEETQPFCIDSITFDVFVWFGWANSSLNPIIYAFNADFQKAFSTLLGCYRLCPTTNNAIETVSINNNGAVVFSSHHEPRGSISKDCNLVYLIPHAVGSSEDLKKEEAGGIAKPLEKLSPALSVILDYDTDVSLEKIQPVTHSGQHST

D(2) dopamine receptor (Rattus norvegicus), sequence (P61169 whole entry): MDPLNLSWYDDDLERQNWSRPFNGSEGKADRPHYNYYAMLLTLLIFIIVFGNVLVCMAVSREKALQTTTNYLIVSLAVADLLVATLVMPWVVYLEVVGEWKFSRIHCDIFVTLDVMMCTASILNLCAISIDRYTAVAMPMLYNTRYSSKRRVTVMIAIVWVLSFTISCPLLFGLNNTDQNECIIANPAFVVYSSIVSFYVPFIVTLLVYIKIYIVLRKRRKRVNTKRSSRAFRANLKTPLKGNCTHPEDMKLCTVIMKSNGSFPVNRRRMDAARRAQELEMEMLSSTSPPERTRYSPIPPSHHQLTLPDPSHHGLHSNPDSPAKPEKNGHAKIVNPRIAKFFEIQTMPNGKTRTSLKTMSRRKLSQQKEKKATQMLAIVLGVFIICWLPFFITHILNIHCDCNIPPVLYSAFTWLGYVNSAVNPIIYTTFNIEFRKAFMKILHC

Consider `Oc1cc2c(cc1O)[C@H]1c3ccccc3CN[C@@H]1CC2`, for which the K0.5 in assay [1] was 2.4 nM; in assay [2] it was 29 nM.

In the case of `Oc1cc2c3c(c1O)CCc1ccccc1C3CNCC2` (stereo not given), the values for the K0.5 in assay [3] and in assay [2] were 372 nM and 2150 nM, respectively.

`Oc1cc2c3c(c1O)Cc1ccccc1C3CNCC2` (stereo not given): the K0.5 in assay [3] turned out to be 590 nM; in assay [2] it was 1250 nM.

With `NCC1c2ccccc2Cc2c1ccc(O)c2O` (stereo not given), the K0.5 in assay [3] and in assay [2] was over 2500 nM in each case.

For `Oc1cc2c(cc1O)[C@@H](c1ccccc1)CNCC2`, the K0.5 was found to be 11.1 nM in assay [3] and 1870 nM in assay [2].
